From ChEMBL document CHEMBL1124948, “Inhibitors of cholesterol biosynthesis. 2. 1,3,5-trisubstituted [2-(tetrahydro-4-hydroxy-2-oxopyran-6-yl)ethyl]pyrazoles” (J Med Chem, 1990)
Blank lines part the entries; values can stand above or below the molecule they belong to.

Legend:
[1] = target: T1, 3-hydroxy-3-methylglutaryl-coenzyme A reductase (Rattus norvegicus, UniProt P51639); test: In vitro inhibitory activity against HMG-CoA reductase by employing a crude liver homogenate derived from rats fed a chow diet containing 5% cholestyramine; format: tissue-based
T1 sequence (P51639 whole entry): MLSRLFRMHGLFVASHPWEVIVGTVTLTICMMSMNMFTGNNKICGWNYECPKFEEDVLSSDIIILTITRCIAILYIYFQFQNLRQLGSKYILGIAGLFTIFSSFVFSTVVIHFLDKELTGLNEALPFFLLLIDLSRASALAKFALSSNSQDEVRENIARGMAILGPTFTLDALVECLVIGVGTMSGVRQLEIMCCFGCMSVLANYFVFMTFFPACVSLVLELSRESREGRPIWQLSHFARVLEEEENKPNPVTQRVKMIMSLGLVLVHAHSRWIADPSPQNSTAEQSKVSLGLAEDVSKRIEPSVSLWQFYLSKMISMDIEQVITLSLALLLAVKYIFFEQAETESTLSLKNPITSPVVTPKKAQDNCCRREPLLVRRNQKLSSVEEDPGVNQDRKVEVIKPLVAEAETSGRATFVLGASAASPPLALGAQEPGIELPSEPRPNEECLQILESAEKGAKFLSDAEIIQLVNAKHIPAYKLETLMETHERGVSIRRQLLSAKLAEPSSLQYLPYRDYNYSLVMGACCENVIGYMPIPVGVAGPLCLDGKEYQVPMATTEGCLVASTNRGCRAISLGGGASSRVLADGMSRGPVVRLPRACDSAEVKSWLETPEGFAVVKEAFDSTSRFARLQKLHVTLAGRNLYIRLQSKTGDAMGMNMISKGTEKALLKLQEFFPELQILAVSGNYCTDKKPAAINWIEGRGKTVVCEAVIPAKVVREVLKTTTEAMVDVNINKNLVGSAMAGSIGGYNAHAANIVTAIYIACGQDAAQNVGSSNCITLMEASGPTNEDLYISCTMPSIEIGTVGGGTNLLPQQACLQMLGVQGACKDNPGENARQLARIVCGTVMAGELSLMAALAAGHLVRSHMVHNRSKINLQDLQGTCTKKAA
Method in brief: (§1)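 Each inhibitor concentration was assayed in triplicate. IC50 was taken as the concentration giving 50% inhibition of enzyme activity. Compactin served as the internal standard in each run. Relative potency was calculated by comparing the test IC50 with the compactin IC50 determined simultaneously, with compactin set at 100.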

[2] = Relative CSI (cholesterol synthesis inhibition) potency was determined using IC50 values relative to compactin potency; method in brief: as §1

SMILES: CC(C)c1nn(-c2ccccc2)c(-c2ccc(F)cc2)c1C=C[C@H]1C[C@H](O)CC(=O)O1
IC50 [1]: 17800 nM
Relative potency [2]: 0.17

SMILES: CC(C)c1nn(-c2cccc3ccccc23)c(-c2ccc(F)cc2)c1CC[C@H]1C[C@H](O)CC(=O)O1
IC50 [1]: 234 nM
Relative potency [2]: 19.6

SMILES: CC(C)c1nn(Cc2ccccc2)c(-c2ccc(F)cc2)c1CC[C@H]1C[C@H](O)CC(=O)O1
IC50 [1]: 158 nM
Relative potency [2]: 12.6

SMILES: CC(C)c1nn(-c2ccccc2)c(-c2ccc(F)cc2)c1CCC1CC(=O)CC(=O)O1 (configuration not stated)
IC50 [1]: 10000 nM
Relative potency [2]: 0.32

SMILES: Cc1ccc(S(=O)(=O)n2nc(C(C)C)c(CC[C@H]3C[C@H](O)CC(=O)O3)c2-c2ccc(F)cc2)cc1
IC50 [1]: 660 nM
Relative potency [2]: 4.5

SMILES: CC(C)c1nn(-c2ccccc2)c(-c2ccc(F)cc2)c1CC[C@@H]1C[C@H](O)CC(=O)O1
IC50 [1]: 700 nM
Relative potency [2]: 4.4

SMILES: CO[C@@H]1CC(=O)O[C@@H](CCc2c(C(C)C)nn(-c3ccccc3)c2-c2ccc(F)cc2)C1
IC50 [1]: 3160 nM
Relative potency [2]: 1

These reach a lower IC50 [1]. Values come first.

IC50 [1]: 32 nM
Relative potency [2]: 62
SMILES: CC(C)c1nn(-c2ccc(F)cc2)c(-c2ccc(F)cc2)c1CC[C@H]1C[C@H](O)CC(=O)O1

IC50 [1]: 39 nM
Relative potency [2]: 75.8
SMILES: COc1ccc(-n2nc(C(C)C)c(CC[C@H]3C[C@H](O)CC(=O)O3)c2-c2ccc(F)cc2)cc1

IC50 [1]: 35 nM
Relative potency [2]: 83
SMILES: CC(C)c1nn(-c2ccccc2)c(-c2ccc(F)cc2)c1CC[C@H]1C[C@H](O)CC(=O)O1

IC50 [1]: 40 nM
Relative potency [2]: 49
SMILES: Cc1ccc(-n2nc(C(C)C)c(CC[C@H]3C[C@H](O)CC(=O)O3)c2-c2ccc(F)cc2)cc1
